Experimental data as given in ChEMBL document CHEMBL5252523, “Searching for New Leads for Tuberculosis: Design, Synthesis, and Biological Evaluation of Novel 2-Quinolin-4-yloxyacetamides” (J Med Chem, 2016).
In brackets after ≈: the same amount, converted by molar mass.

Columns and labels:
[1] = tested on: Mycobacterium tuberculosis; assay: Antimycobacterial activity against Mycobacterium tuberculosis H37Rv ATCC 25618 assessed as inhibition of microbial growth incubated for 6 days by resazurin based assay; format: functional; settings: H37Rv ATCC 25618, 144 h, time 6 day
Method in brief: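 Ten two-fold dilutions made in neat DMSO, tested in Middlebrook 7H9 with the H37Rv inoculum. Controls: isoniazid from 4 μg/ml as positive control; rifampicin 1 μM as no-growth control. Plates sat sealed at 37 °C without shaking for 6 days.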

[2] = Kinetic aqueous solubility of compound in phosphate buffer at pH 7.4 incubated for 1 hrs by CLND assay; format: physicochemical; settings: read-out: Kinetic_solubility
[3] = Artificial membrane permeability of the compound incubated for 3 hrs by HPLC analysis; format: ADME; settings: PAMPA, read-out: permeability
[4] = Microsomal stability in human liver microsomes assessed as half life at 0.5 uM preincubated followed by NADPH addition and measured upto 30 mins by LC-MS/MS analysis; format: ADME, Microsome
[5] = target: Voltage-gated inwardly rectifying potassium channel KCNH2 (Homo sapiens, UniProt Q12809); assay: Inhibition of human ERG; format: toxicity
[6] = Microsomal stability in mouse liver microsomes assessed as half life at 0.5 uM preincubated followed by NADPH addition and measured upto 30 mins by LC-MS/MS analysis; format: ADME, Microsome
[7] = tested on: Mycobacterium tuberculosis; assay: Antimycobacterial activity against Mycobacterium tuberculosis H37Rv ATCC 25618 expressing pATB45luc infected in PMA-stimulated human THP-1 cells assessed as inhibition of intracellular bacterial growth incubated for 4 days by BrightGlo luciferase assay; format: functional, organism-based; settings: H37Rv ATCC 25618, THP-1, 96 h; for IC90: time 4 day
Method in brief: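 THP-1 cells grown in RPMI-1640 with 10% FBS, 1 mM pyruvate and 2 mM L-glutamine. Cells were PMA-differentiated (40 ng/ml) while infected with single-cell Mtb H37Rv-pATB45luc at MOI 1:1 for 4 h at 37 °C in a roller bottle, then washed four times. About 10000 cells/well were added onto pre-dispensed compound (max DMSO 0.5%) and incubated 4 days at 37 °C. Luciferase luminescence was read; IC50/IC90 came from nonlinear regression of dose-response curves.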

[8] = Chromatographic hydrophobicity index, log D of the compound in phosphate buffer at pH 7.4 by UV-HPLC analysis; format: physicochemical
[9] = Stability of compound in CD1 mouse blood assessed as half life at 0.5 uM incubated upto 240 mins by LC-MS/MS analysis; format: ADME, tissue-based
Method in brief: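 Fresh CD1 mouse whole blood collected in EDTA tubes and spiked with compound. Three 300 μl aliquots were incubated at 37 °C. Supernatants were analysed by LC-MS/MS; analyte/internal standard ratios were normalised to time zero as % remaining, and half-life was taken from ln plots of % remaining.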

[10] = Cytotoxicity against human HepG2 cells assessed as cell growth inhibition incubated for 48 hrs by CellTiter-Glo reagent based analysis; format: toxicity
Method in brief: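 HepG2 cells kept in Eagle's MEM with 10% heat-inactivated FBS, 1% NEAA and penicillin/streptomycin, seeded at ~3000 cells/well onto pre-dispensed compound. Incubation was 48 h at 37 °C, 5% CO2. Plates were equilibrated to room temperature, CellTiter-Glo was added, and ATP luminescence was read after 10 min as the viability read-out.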

[11] = Stability of compound in CD1 mouse blood at 0.5 uM incubated upto 240 mins in presence of NaF pretreatment by LC-MS/MS analysis; format: ADME, tissue-based; settings: 4 h

Sequence of Voltage-gated inwardly rectifying potassium channel KCNH2 (Q12809 whole entry): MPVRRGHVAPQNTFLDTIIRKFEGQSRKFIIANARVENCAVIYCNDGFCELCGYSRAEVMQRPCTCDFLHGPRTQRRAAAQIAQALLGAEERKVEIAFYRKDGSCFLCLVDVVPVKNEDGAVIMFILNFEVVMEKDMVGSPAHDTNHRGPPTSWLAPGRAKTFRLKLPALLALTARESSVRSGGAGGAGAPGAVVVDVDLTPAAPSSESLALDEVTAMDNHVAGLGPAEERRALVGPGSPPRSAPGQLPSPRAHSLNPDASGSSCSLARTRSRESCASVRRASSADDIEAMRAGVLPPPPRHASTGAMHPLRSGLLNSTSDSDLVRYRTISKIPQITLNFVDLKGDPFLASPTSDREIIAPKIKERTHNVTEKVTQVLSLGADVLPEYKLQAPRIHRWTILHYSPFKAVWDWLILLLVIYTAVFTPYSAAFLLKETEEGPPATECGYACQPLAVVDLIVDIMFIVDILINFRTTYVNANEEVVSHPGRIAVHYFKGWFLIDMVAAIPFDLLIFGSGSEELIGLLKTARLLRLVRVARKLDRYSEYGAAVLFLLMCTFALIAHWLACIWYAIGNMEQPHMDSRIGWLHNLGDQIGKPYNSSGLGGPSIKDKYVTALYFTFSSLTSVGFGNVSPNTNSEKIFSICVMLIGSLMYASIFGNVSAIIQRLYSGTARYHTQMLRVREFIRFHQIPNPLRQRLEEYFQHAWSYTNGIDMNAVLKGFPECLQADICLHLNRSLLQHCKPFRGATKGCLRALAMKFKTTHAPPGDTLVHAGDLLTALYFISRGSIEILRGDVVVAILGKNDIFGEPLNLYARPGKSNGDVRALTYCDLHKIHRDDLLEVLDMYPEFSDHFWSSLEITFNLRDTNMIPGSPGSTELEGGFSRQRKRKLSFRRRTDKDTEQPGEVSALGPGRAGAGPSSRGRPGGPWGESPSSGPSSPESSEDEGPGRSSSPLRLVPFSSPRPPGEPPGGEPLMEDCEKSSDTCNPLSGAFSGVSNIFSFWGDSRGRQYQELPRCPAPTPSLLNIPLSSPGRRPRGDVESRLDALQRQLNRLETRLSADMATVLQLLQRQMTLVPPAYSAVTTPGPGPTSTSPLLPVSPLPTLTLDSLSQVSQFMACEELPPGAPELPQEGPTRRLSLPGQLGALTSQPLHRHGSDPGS

SMILES | MIC [1] [µM] | solubility kinetic at 1 h [2] [µM] | Papp at 3 h [3] [×10⁻⁶ cm/s] | half-life at 0.5 µM [4] [min] | IC50 [5] [µM] | half-life at 0.5 µM [6] [min] | IC50 [7] [µM] | IC90 [7] [µM] | chromatographic logD [8] | half-life at 0.5 µM [9] [min] | IC50 at 48 h [10] [µM] | Stability [11]
COc1ccc2nc(C)cc(OCC(=O)Nc3cc(C)cc(C)c3)c2c1 | 1.9 | 26 (≈ 9.11 µg/mL) | 18 | > 30 | > 50.1 | < 5 | 0.05 | 0.2 | 5.64 | < 5 |  | 
COc1ccc2nc(C)cc(OCC(=O)Nc3ccccc3OC)c2c1 | 1.4 |  |  | 16 |  | < 3 | 0.5 | 1.58 | 4.68 |  | > 100 | 
COc1ccc2nc(C)cc(OCC(=O)Nc3ccc(Cl)cc3)c2c1 | 3 | 9 (≈ 3.21 µg/mL) |  |  | 5.01 |  | 0.16 | 0.5 | 5.15 |  | > 100 | 
COc1ccc(NC(=O)COc2cc(C)nc3ccc(OC)cc23)cc1 | 0.6 | 108 (≈ 38.1 µg/mL) | 42 |  | 6.31 |  | 0.03 | 0.25 | 4.22 |  | > 100 | 
COc1ccc2nc(C)cc(OCC(=O)Nc3cccc(C)c3)c2c1 | 2 | 193 (≈ 64.9 µg/mL) | 35.5 | 23 |  | < 5 |  |  | 4.83 | < 5 | 39.8 | 
COc1ccc2nc(C)cc(OCC(=O)NC3CONC3=O)c2c1 (stereo not given) | > 125 | ≥ 166 | < 1 |  |  |  |  |  | 0.79 |  | > 100 | 
COc1ccc2nc(C)cc(OCC(=O)Nc3cc(C)c(F)c(C)c3)c2c1 | 2 | 31.5 (≈ 11.6 µg/mL) | 21 | > 30 | > 50.1 | < 5 | 0.08 | 0.25 | 5.5 | < 5 | > 100 | 
COc1ccc2nc(C)cc(OC(C)(C)C(=O)Nc3cc(C)cc(C)c3)c2c1 | > 250 | 20 (≈ 7.57 µg/mL) |  | 19 |  | < 5 |  |  | 6.37 | 96 | > 100 | Stable
COc1ccc2nc(C)cc(OCc3nc4cc(C)ccc4o3)c2c1 | 5.5 | 1 (≈ 0.334 µg/mL) | 8.6 | 15.7 | > 50.1 | < 5 |  | 5 | 6.12 | > 240 | > 100 | 
COc1ccc2nc(C)cc(OCC(=O)Nc3nc(C)c(C)s3)c2c1 | 62 | 31.5 (≈ 11.3 µg/mL) | 44 |  |  |  |  |  | 4.24 |  | > 100 | 
COc1ccc2nc(C)cc(OCC(=O)NNC(=O)c3ccncc3)c2c1 | 62 | ≥ 375 | 3.3 |  |  |  |  |  | 1.48 |  | > 100 | 
COc1ccc2nc(C)cc(OCC(=O)Nc3cc(F)cc(F)c3)c2c1 | 3 | 13 (≈ 4.66 µg/mL) |  |  |  |  | 0.4 | 2.51 | 5.13 |  | > 100 | 
COc1ccc2nc(C)cc(OCC(=O)Nc3ccc(S(=O)(=O)Nc4cc(C)on4)cc3)c2c1 | 125 | ≥ 381 | 1.5 |  |  |  |  |  | 2.2 |  | > 100 | 
COc1ccc2nc(C)cc(OCC(=O)N(C)c3cc(C)cc(C)c3)c2c1 | 109 | 373 (≈ 136 µg/mL) | 30 |  |  |  |  |  | 5.47 |  | 50.1 | 
COc1ccc2nc(C)cc(OCC(=O)Nc3ccc(Cl)cc3Cl)c2c1 | 2 | 20.5 (≈ 8.02 µg/mL) |  |  |  |  | 0.79 | > 50 | 6.4 |  | > 100 | 
COc1ccc2nc(C)cc(OCC(=O)Nc3cc(C)ccc3OC)c2c1 | 2.5 | 9.5 (≈ 3.48 µg/mL) |  |  | 5.01 |  | 0.16 | 0.63 | 5.65 |  | > 100 | 
COc1ccc2nc(C)cc(OCC(=O)Nc3noc(C)c3C)c2c1 | 187 | 196 (≈ 66.7 µg/mL) | 62.5 |  |  |  |  |  | 3.3 |  | > 100 | 
Cc1cc(C)cc(NC(=O)COc2cc(C)nc3ccc(C)cc23)c1 | 3.9 | 83 (≈ 27.8 µg/mL) | 52 | > 30 |  | < 5 |  |  | 5.95 | < 5 | 15.8 | 
COc1ccc2nc(C)cc(OCCNc3cc(C)cc(C)c3)c2c1 | 32 | 33 (≈ 11.1 µg/mL) | 19 | > 30 |  | < 5 |  |  | 6.93 | > 120 | 31.6 | Stable
COc1ccc2nc(C)cc(OCC(=O)Nc3cc(C)ccc3C)c2c1 | 8 | 45.5 (≈ 15.9 µg/mL) | 81 | 24 |  | < 5 |  |  | 5.05 | < 5 | > 100 | 
Cc1ncc2n1-c1ccc(Cl)cc1C(c1ccccc1F)=NC2 [MIDAZOLAM] |  |  |  | 9 |  | < 5 |  |  |  |  |  | 
